{"data": "Experimental data gathered from unrelated publications", "F10 trypsin-like site": "Coagulation factor X, trypsin-like site (F10, Homo sapiens, UniProt P00742)", "PCNA": "Proliferating cell nuclear antigen (PCNA, Homo sapiens, UniProt P12004)", "ADRB2": "Beta-2 adrenergic receptor (ADRB2, Homo sapiens, UniProt P07550)", "Ntsr1": "Neurotensin receptor type 1 (Ntsr1, Rattus norvegicus, UniProt P20789)", "note": "Lines come from different studies, so protocols differ."}
{"Structure (SMILES)": "CC(C)(C)[C@H](NC(=O)[C@H](CCONC(=N)N)NC(=O)Cc1ccc(CNC(=N)N)cc1)C(=O)N[C@@H](CCCCN)C(=O)NCc1ccc(C(=N)N)cc1", "target": "F10 trypsin-like site", "assay": "enzyme activity, inhibitor", "setting": "pH 8", "measurement": "Ki", "result": "26 µM"}
{"Structure (SMILES)": "O=C(N[C@H]1COC(=O)[C@@H](NC(=O)c2cccc(O)c2[O-])COC(=O)[C@@H](NC(=O)c2cccc(O)c2[O-])COC1=O)c1cccc(O)c1[O-].[Fe+3]", "target": "Neutrophil gelatinase-associated lipocalin (LCN2, Homo sapiens, UniProt P80188, C107S)", "assay": "binding, fluorescence", "setting": "pH 3", "measurement": "Kd", "result": "0.086 µM"}
{"Structure (SMILES)": "CCC#CCOc1ccc(S(=O)(=O)CC2CS2)cc1 (racemic)", "target": "72 kDa type IV collagenase (MMP2, Homo sapiens, UniProt P08253)", "assay": "enzyme activity, inhibitor, fluorescence", "measurement": "IC50", "result": "14 µM"}
{"Structure (SMILES)": "COc1cccc2c1C(=O)c1c(O)c3c(c(O)c1C2=O)C[C@@](O)(C(=O)CO)C[C@@H]3O[C@H]1C[C@H](N)[C@H](O)[C@H](C)O1", "target": "Ileal sodium/bile acid cotransporter (SLC10A2, Homo sapiens, UniProt Q12908)", "assay": "transporter uptake, inhibitor", "measurement": "Ki", "result": "101 µM"}
{"Structure (SMILES)": "CCCCNNC(=O)c1ccc(Br)cc1", "target": "Histone deacetylase 7 (HDAC7, Homo sapiens, UniProt Q8WUI4)", "assay": "enzyme activity, inhibitor, fluorescence", "measurement": "IC50", "result": "> 100 µM"}
{"Structure (SMILES)": "CC[C@H](C)[C@H](NC(=O)[C@H](CCCCNC(C)=O)NC(=O)[C@H](CO)NC(=O)[C@H](CC(=O)O)NC(=O)[C@H](CCCCN)NC(=O)[C@H](CCCCN)NC(=O)CNC(=O)[C@H](Cc1c[nH]cn1)NC(=O)[C@@H](N)CCC(N)=O)C(=O)N[C@H](C(=O)N[C@@H](CC(=O)O)C(=O)N[C@@H](Cc1c[nH]cn1)C(=O)N[C@@H](Cc1ccccc1)C(=O)N[C@@H](CCSC)C(=O)N[C@@H](CCCNC(=N)N)C(=O)N[C@@H](CC(C)C)C(=O)N1CCC[C@H]1C(=O)N[C@@H](CCCCN)C(=O)N[C@@H](C)C(=O)O)[C@@H](C)O", "target": "PCNA", "assay": "binding, ITC", "setting": "pH 7.4", "measurement": "Kd", "result": "6.14 µM"}
{"Structure (SMILES)": "C[C@H](N)Cn1ncc2ccc3c(c21)CCCO3", "target": "ADRB2", "assay": "ligand displacement, radioligand", "measurement": "IC50", "result": "0.48 µM"}
{"Structure (SMILES)": "CC(C)(C)[C@H](NC(=O)[C@H](CCCNC(=N)N)NC(=O)Cc1ccc(CNC(=N)N)cc1)C(=O)N[C@@H](CCCNC(=N)N)C(=O)NCc1ccc(C(=N)N)cc1", "target": "F10 trypsin-like site", "assay": "enzyme activity, inhibitor", "setting": "pH 8", "measurement": "Ki", "result": "7.1 µM"}
{"Structure (SMILES)": "NCC(O)c1ccc(O)c(O)c1F (stereo not drawn)", "target": "ADRB2", "assay": "ligand displacement, radioligand", "setting": "cell membranes", "measurement": "Ki", "result": "16 µM"}
{"Structure (SMILES)": "CC[C@H](C)[C@H](NC(=O)[C@H](CCCCN)NC(=O)[C@H](CO)NC(=O)[C@H](CC(=O)O)NC(=O)[C@H](CCCCN)NC(=O)[C@H](CCCCN)NC(=O)CNC(=O)[C@H](Cc1c[nH]cn1)NC(=O)[C@@H](N)CCC(N)=O)C(=O)N[C@H](C(=O)N[C@@H](CC(=O)O)C(=O)N[C@@H](Cc1c[nH]cn1)C(=O)N[C@@H](Cc1ccccc1)C(=O)N[C@@H](CCSC)C(=O)N[C@@H](CCCNC(=N)N)C(=O)N[C@@H](CC(C)C)C(=O)N1CCC[C@H]1C(=O)N[C@@H](CCCCN)C(=O)N[C@@H](C)C(=O)O)[C@@H](C)O", "target": "PCNA", "assay": "binding, ITC", "setting": "pH 7.4", "measurement": "Kd", "result": "3.28 µM"}
{"Structure (SMILES)": "COc1cc(N)c(Cl)cc1C(=O)NC1CN2CCC1CC2 (stereo not drawn)", "target": "ADRB2", "assay": "ligand displacement, radioligand", "setting": "cell membranes", "measurement": "IC50", "result": "244 µM"}
{"Structure (SMILES)": "O=C(N[C@H](C(=O)O)C1CCCCC1)c1cc(-c2c(F)cccc2F)n(-c2ccnc3cc(Cl)ccc23)n1", "target": "Ntsr1", "assay": "calcium signal, antagonist, fluorescence", "measurement": "Kb", "result": "> 10 µM"}
{"Structure (SMILES)": "CC[C@H](C)[C@H](NC(=O)[C@H](CCCCN)NC(=O)[C@H](CO)NC(=O)[C@H](CC(=O)O)NC(=O)[C@H](CCCCN)NC(=O)[C@H](CCCCN)NC(=O)CNC(=O)[C@H](Cc1c[nH]cn1)NC(=O)[C@@H](N)CCC(N)=O)C(=O)N[C@H](C(=O)N[C@@H](C)C(=O)N[C@@H](Cc1c[nH]cn1)C(=O)N[C@@H](Cc1ccccc1)C(=O)N[C@@H](CCSC)C(=O)N[C@@H](CCCNC(=N)N)C(=O)N[C@@H](CC(C)C)C(=O)N1CCC[C@H]1C(=O)N[C@@H](CCCCN)C(=O)N[C@@H](C)C(=O)O)[C@@H](C)O", "target": "PCNA", "assay": "binding, ITC", "setting": "pH 7.4", "measurement": "Kd", "result": "8.67 µM"}
{"Structure (SMILES)": "NCC(O)c1cc(O)c(O)cc1F (stereo not drawn)", "target": "ADRB2", "assay": "ligand displacement, radioligand", "setting": "cell membranes", "measurement": "Ki", "result": "1160 µM"}
{"Structure (SMILES)": "CC[C@H](C)[C@H](NC(=O)[C@H](CCCCN)NC(=O)[C@H](CO)NC(=O)[C@H](CC(=O)O)NC(=O)[C@H](CCCCN)NC(=O)[C@H](CCCCN)NC(=O)CNC(=O)[C@H](Cc1c[nH]cn1)NC(=O)[C@@H](N)CCC(N)=O)C(=O)N[C@H](C(=O)N[C@@H](CC(=O)O)C(=O)N[C@@H](C)C(=O)N[C@@H](Cc1ccccc1)C(=O)N[C@@H](CCSC)C(=O)N[C@@H](CCCNC(=N)N)C(=O)N[C@@H](CC(C)C)C(=O)N1CCC[C@H]1C(=O)N[C@@H](CCCCN)C(=O)N[C@@H](C)C(=O)O)[C@@H](C)O", "target": "PCNA", "assay": "binding, ITC", "setting": "pH 7.4", "measurement": "Kd", "result": "126 µM"}
{"Structure (SMILES)": "FC(F)(F)c1ccc2c(c1)[C@@H]1CNC[C@H]2C1", "target": "Neuronal acetylcholine receptor subunit alpha-7 (CHRNA7, Homo sapiens, UniProt P36544)", "assay": "cell-free assay", "measurement": "Ki", "result": "> 0.3 µM"}
{"Structure (SMILES)": "COc1cccc(OC)c1-c1cc(C(=O)NC2(C(=O)O)CCCCC2)nn1-c1ccc(F)cc1", "target": "Ntsr1", "assay": "calcium signal, antagonist, fluorescence", "measurement": "Kb", "result": "> 10 µM"}
{"Structure (SMILES)": "CC(C)C[C@H](NC(=O)[C@H](Cc1ccccc1)NC(=O)c1cnccn1)B(O)O", "target": "Coagulation factor X (F10, Homo sapiens, UniProt P00742)", "assay": "enzyme activity, inhibitor", "measurement": "IC50", "result": "> 33 µM"}
